The text below walks through data of ChEMBL document CHEMBL4330151, “Antiviral Compounds from Codiaeum peltatum Targeted by a Multi-informative Molecular Networks Approach” (J Nat Prod, 2019).

Some results are limits rather than exact numbers.

The nature of data set [1]: Cytotoxicity against African green monkey Vero cells by MTS assay. The data set is classed as cell-based. The settings on record: chlorocebus sabaeus. In a few lines:
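Uninfected Vero A cells were exposed to the same compound concentrations as the CHIKV antiviral plates and incubated 5 days at 37 °C, 5% CO2. MTS/PMS was added for 1.5 h and absorbance read at 498 nm. OD values were converted to control percentages, and CC50 was obtained by logarithmic interpolation. Values are medians ± absolute deviation of at least three independent assays.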

Data set [2] deals with Chikungunya virus. The data set is described as follows: Antiviral activity against Chikungunya virus Indian Ocean strain 899 infected in African green monkey Vero cells assessed as protection against virus-induced cytopathic effect after 5 days by MTS assay. The format is functional, organism-based. The settings on record: Indian Ocean strain 899, Vero, 120 h. In general terms: Protection from cytopathic effect is a common read-out in antiviral testing.

Data set [3] can be described thus: Selectivity index, ratio of CC50 for African green monkey Vero cells to EC50 for Chikungunya virus Indian Ocean strain 899 infected in African green monkey Vero cells. The conditions noted are these: read-out: Ratio CC50/EC50. The format is toxicity. In a few lines: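 SI is CC50 (Vero) divided by EC50 (CHIKV) from the same 5-day MTS assay. For CC50, uninfected Vero A cells were exposed to the same compound concentrations. CC50 is the concentration reducing viable cells by 50%, by logarithmic interpolation of OD 498 nm control percentages. Median of ≥3 independent assays.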

Data set [4] can be described thus: Inhibition of ZIKV N-terminal His6-tagged NS5 protein expressed in Escherichia coli using (Poly U) RNA template […] in presence of ATP by picogreen dye based assay. The arrangement: species or system Zika virus.
A short description of data set [5]: Inhibition of DENV2 N-terminal His6-tagged NS5 protein expressed in Escherichia coli using (Poly U) RNA template […] in presence of ATP by picogreen dye based assay. The arrangement: species or system dengue virus type 2.
Data set [6] in a line: Inhibition of ZIKV N-terminal His6-tagged NS5 protein expressed in Escherichia coli using (Poly U) RNA template […] in presence of ATP/Triton-X-100 by picogreen dye based assay. Also noted: species or system Zika virus.
Data set [7] in a line: Inhibition of DENV2 N-terminal His6-tagged NS5 protein expressed in Escherichia coli using (Poly U) RNA template […] in presence of ATP/Triton-X-100 by picogreen dye based assay. The arrangement: species or system dengue virus type 2.
The nature of data set [8]: Inhibition of GTP-bodipy binding to ZIKV N-terminal His6-tagged NS5 protein expressed in Escherichia coli after 15 mins by fluorescence polarization assay. The arrangement: species or system Zika virus. The settings on record: read-out: Kd(app). An outline of the steps:
(§1)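 Buffer was 50 mM Tris pH 7.5, 50 mM NaCl, 0.01% NP40 and 1 mM DTT, with 50 nM GTP-bodipy. NS5 was 300 nM for DENV-2 and 150 nM for ZIKV, with seven compound concentrations in 5% DMSO. Plates were incubated 15 min at room temperature, and fluorescence polarization was read at 485/520 nm after background subtraction. Kdapp was curve-fitted from triplicates in a single experiment.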
Background: Fluorescence polarisation rises when a labelled molecule tumbles more slowly, as on binding a larger partner.

The nature of data set [9]: Inhibition of GTP-bodipy binding to DENV2 N-terminal His6-tagged NS5 protein expressed in Escherichia coli after 15 mins by fluorescence polarization assay. Also noted: species or system dengue virus type 2. The conditions noted are these: read-out: Kd(app). An outline of the steps:
as §1

By CC50 is commonly meant the concentration giving 50% cytotoxicity. What is called EC50 is the concentration that produces a half-maximal response. In general, IC50 refers to the concentration that inhibits the measured activity by half. `C=C(C)[C@@]12OC3(c4ccccc4)O[C@@H]1[C@@H]1[C@@H]4O[C@]4(CO)[C@@H](O)[C@@]4(O)[C@@H](C[C@H](C)[C@@H]4OC(=O)c4ccccc4)[C@@]1(O3)[C@](C)(O)[C@@H]2OC(=O)c1ccccc1` showed a CC50 in data set [1] of 52 µM. Further, the EC50 in [2] amounted to 10 µM. Also, the selectivity ratio in data set [3] was 5. Further, the half-inhibitory concentration (IC50) in data set [4] and in data set [5] was above 69 µM throughout.
`COc1cc2c(C)c3c(cc2c2cc(O)c(C)cc12)O[C@H]1c2c(cc(O)c4cc(C)c(O)cc24)C(C)(C)C(=O)[C@]1(OC)O3` gave a CC50 in data set [1] above 129 µM. Further, the EC50 in data set [2] is above 172 µM. In addition, the half-maximal inhibitory concentration (IC50) in data set [4] was 8.1 µM; in data set [5], 9.1 µM; in [6] it was above 100 µM; in data set [7], above 100 µM. The Kd in [8] and in data set [9] was above 100 µM throughout.
`Cn1c(=O)c2c(c3ccccc31)OC(C)(C)[C@H]1CC[C@@](C)(O)[C@H](Cl)[C@H]21` came in with a cytotoxic concentration (CC50) in data set [1] above 208 µM. For the same molecule, in [2], the EC50 is above 277 µM. Besides, the IC50 in data set [4] was above 138 µM; in [5] it was above 119 µM.
Turning to `COc1cc2c3c(cc(O)c2cc1C)C(C)(C)C(=O)[C@@]1(OC)Oc2c(cc4c(cc(OC)c5cc(C)c(O)cc54)c2C)O[C@@H]31`, the half-maximal inhibitory concentration (IC50) is 10.9 µM in [4], 14.5 µM in [5], above 100 µM in data set [6] and above 100 µM in data set [7]. Moreover, the Kd in [8] and in data set [9] was above 100 µM in each case.
With `COc1cc2c3c(cc(O)c2cc1C)C(C)(C)C(=O)[C@@]1(OC)Oc2c(cc4c(cc(OC)c5cc(C)c(OC)cc54)c2C)O[C@@H]31`, the half-inhibitory concentration (IC50) in [4] was 13.6 µM; in data set [5], 21.7 µM; in [6], above 100 µM; in data set [7], above 100 µM. Also, the Kd in data set [8] and in data set [9] was above 100 µM in each case.
For `COc1cc2c3c(cc(O)c2cc1C)C(C)(C)C(=O)[C@]1(OC)Oc2c(cc4c(cc(OC)c5cc(C)c(OC)cc54)c2C)O[C@@H]31`, the IC50 in data set [4] is 12.7 µM; in [5], 17.8 µM; in [6] it was above 100 µM; in [7], above 100 µM. Moreover, the Kd in [8] and in data set [9] was above 100 µM throughout.
In data set [1], `C=C(C)[C@@]12OC3(c4ccccc4)O[C@@]4([C@H]([C@H]1O)[C@@H]1O[C@]1(CO)[C@@H](O)[C@@]1(O)[C@H]4C[C@H](C)[C@@H]1OC(=O)c1ccccc1)[C@](C)(O3)[C@@H]2OC(=O)c1ccccc1` displayed a cytotoxic concentration (CC50) of 49 µM. The EC50 in [2] was 4.4 µM. Also, the selectivity ratio in data set [3] was 11. Further, the concentration for half-maximal inhibition (IC50) in [4] and in data set [5] was above 69 µM in each case.
In turn, `Cn1c2c(c(=O)c3ccccc31)[C@H]1[C@@H](Cl)[C@](C)(O)CC[C@@H]1C(C)(C)O2` gave a CC50 in data set [1] above 277 µM. In data set [2], the EC50 is above 277 µM.
In the case of `COc1cc2c(C)c3c(cc2c2cc(O)c(C)cc12)O[C@H]1c2c(cc(O)c4cc(C)c(O)cc24)C(C)(C)C(=O)[C@@]1(OC)O3`, in [1], the 50% cytotoxic concentration (CC50) was above 172 µM. Further, the EC50 in [2] is above 86 µM. Besides, the half-maximal inhibitory concentration (IC50) in data set [4] was 4.8 µM; in data set [5], 4.5 µM; in data set [6] it was above 100 µM; in [7], above 100 µM. Further, the Kd in [8] and in data set [9] was above 100 µM throughout.
Consider `CC(=O)OCn1c(=O)c2c(c3ccccc31)OC(C)(C)[C@H]1CC[C@@](C)(O)[C@H](Cl)[C@H]21`, for which, in [1], the CC50 is above 239 µM. Moreover, the EC50 in [2] was above 239 µM. The IC50 in [4] is above 138 µM; in data set [5], above 119 µM.
Turning to `CC1(C)Oc2c(c(=O)[nH]c3ccccc23)[C@H]2[C@@H](Cl)[C@](C)(O)CC[C@@H]21`, the cytotoxic concentration (CC50) in data set [1] was above 288 µM. Moreover, the EC50 in [2] is above 288 µM.
Molecule `CO[C@]12Oc3c(cc4c(c3C)C(=O)C(=O)c3cc(C)c(O)cc3-4)O[C@H]1c1c(cc(O)c3cc(C)c(O)cc13)C(C)(C)C2=O` returned a cytotoxic concentration (CC50) in data set [1] above 172 µM. Further, the concentration giving a half-maximal response (EC50) in data set [2] is above 172 µM. For the same molecule, the IC50 stood at 8.1 µM in data set [4], 12.1 µM in [5], 36 µM in data set [6] and 67.2 µM in data set [7]. Also, the values for the Kd in [8] and in data set [9] were 32.1 µM and 9.3 µM, respectively.
With `Nc1ncnc2c1ncn2[C@@H]1O[C@H](COP(=O)(O)OP(=O)(O)OP(=O)(O)O)C[C@H]1O`, the concentration for half-maximal inhibition (IC50) stood at 0.14 µM in [4] and 0.07 µM in data set [5].
